Source: PMC7954469 (European journal of medicinal chemistry, 2021)
Where two headings read alike, the source gives them in different places. Where a SMILES comes first, the peptide text is derived from it. [ ]: non-standard residue; d: D form. The star is where a group is joined. Cbz = O=C(OCc1ccccc1)*

Legend:
C522A-p97 = C522A-p97 (Homo sapiens, UniProt P55072, C522A); details: cited from earlier work
Ub^G76V-GFP [1] = details: read-out: Apparent IC50 Ub^G76V-GFP; adapted from reference; cited from earlier work
Syk = details: cited from earlier work
p97 [2] = biological target: T1, p97 (Homo sapiens, UniProt P55072); details: read-out: Apparent IC50 p97; ATPase activity; adapted from reference; cited from earlier work
T1 sequence (P55072 whole entry): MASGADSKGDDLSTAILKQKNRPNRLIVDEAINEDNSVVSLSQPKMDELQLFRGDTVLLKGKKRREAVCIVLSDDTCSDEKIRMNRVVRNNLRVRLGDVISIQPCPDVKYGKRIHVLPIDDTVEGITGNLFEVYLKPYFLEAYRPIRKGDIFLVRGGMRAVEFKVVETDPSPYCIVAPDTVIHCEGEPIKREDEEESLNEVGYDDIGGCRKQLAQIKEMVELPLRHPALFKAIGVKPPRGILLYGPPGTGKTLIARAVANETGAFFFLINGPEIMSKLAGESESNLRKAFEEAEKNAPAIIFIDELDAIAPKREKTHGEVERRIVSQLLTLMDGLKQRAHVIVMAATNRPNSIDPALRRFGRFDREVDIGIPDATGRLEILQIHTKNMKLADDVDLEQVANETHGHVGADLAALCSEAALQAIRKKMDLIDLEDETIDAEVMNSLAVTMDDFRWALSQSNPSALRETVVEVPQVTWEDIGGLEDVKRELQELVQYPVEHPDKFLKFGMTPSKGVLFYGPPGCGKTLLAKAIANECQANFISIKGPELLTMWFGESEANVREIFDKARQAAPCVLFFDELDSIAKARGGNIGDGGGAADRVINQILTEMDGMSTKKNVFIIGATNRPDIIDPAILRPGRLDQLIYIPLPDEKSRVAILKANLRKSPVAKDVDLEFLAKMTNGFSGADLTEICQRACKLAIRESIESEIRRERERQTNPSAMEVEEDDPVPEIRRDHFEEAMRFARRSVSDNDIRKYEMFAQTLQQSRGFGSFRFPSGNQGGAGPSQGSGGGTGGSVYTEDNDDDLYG

ODD-Luc = details: read-out: Apparent IC50 ODD-Luc; adapted from reference; cited from earlier work
p97 [3] = details: cited from earlier work
p97 [4] = biological target: T1, p97; assay: p97 ATPase activity assay; format: biochemical
T532C-yeast Cdc48 = T532C-yeast Cdc48 (Saccharomyces cerevisiae, UniProt P25694, T532C); assay: ATPase activity assay, T532C-yeast Cdc48; format: biochemical
T532C-yeast Cdc48, sequence (P25694 whole entry T532C): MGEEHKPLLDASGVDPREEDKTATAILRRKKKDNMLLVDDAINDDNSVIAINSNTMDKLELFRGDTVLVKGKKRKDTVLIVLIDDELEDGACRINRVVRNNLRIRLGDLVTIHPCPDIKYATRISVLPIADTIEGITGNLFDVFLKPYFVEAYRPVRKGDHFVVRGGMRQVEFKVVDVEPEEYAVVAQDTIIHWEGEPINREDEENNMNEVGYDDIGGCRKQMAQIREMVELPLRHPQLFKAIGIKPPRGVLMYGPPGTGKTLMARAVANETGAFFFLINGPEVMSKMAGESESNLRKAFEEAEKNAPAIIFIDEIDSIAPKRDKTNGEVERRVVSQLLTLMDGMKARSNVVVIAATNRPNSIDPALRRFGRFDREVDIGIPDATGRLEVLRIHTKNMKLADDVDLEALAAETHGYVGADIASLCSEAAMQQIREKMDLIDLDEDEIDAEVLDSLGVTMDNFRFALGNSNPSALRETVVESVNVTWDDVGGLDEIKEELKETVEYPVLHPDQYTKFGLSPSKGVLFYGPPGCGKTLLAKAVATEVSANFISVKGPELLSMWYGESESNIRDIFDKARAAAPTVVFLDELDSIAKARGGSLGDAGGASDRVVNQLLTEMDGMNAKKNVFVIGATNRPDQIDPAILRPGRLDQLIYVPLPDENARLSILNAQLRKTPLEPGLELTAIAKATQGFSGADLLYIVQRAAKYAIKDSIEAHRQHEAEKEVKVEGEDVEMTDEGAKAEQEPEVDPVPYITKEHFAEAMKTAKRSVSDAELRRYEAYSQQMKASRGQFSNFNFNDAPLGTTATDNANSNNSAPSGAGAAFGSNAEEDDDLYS

Yeast Cdc48 = Yeast Cdc48 (Saccharomyces cerevisiae, UniProt P25694); assay: ATPase activity assay, yeast Cdc48; format: biochemical
Yeast Cdc48, sequence (P25694 whole entry): as the sequence (P25694 whole entry T532C) above, with C532T counted along it

Human 26S proteasome = Human 26S proteasome (Homo sapiens, UniProt P28074); assay: Human 26S proteasome activity assay; format: biochemical; details: 5, 25, or 50 μM; affinity-purified 26S proteasome from Hek293 cells; listed as PPA
Outline: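 26S proteasome was affinity-purified from HEK293 cells stably expressing tagged Rpn11. Suc-LLVY-AMC (60 μM) then started the reaction. Fluorescence was read every 3 min for 30 min, in sextuplicate.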

[5] = system: CB-5083 resistant HCT116 cell line harboring D649A, T688A p97 mutant (CB-R); assay: Anti-proliferative assay, CB-5083 resistant HCT116; format: cell-based, human; details: compared with parental HCT116; listed as PPA
TCRα-GFP = assay: TCRα-GFP; format: cell-based, human; details: 10 μM, 60 min or 120 min, cycloheximide, HEK293 cells
Outline: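 HEK293 cells stably expressing TCRα-GFP were pretreated 1 h with 4 μM MG132, then washed. They were then incubated with 50 μM cycloheximide plus 10 μM test compound, or MG132 as control, for 60 or 120 min before harvest. Lysates were immunoblotted with anti-GFP, with anti-p97 as loading control, and detected by ECL.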

[6] = system: NMS-873 resistant HCT116 cell line harboring A530T p97 mutant (NMS-R); assay: Anti-proliferative assay, NMS-873 resistant HCT116; format: cell-based, human; details: compared with parental HCT116; listed as PPA
Outline: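 Cells were grown in RPMI1640 or DMEM with 5% FBS and 1% penicillin-streptomycin. Seeding was 750 or 3000 cells/well, set from each line's luminescence–cell-number standard curve. After 24 h, cells got test compound (eight three-fold dilutions) for 48 h at 37 °C, 5% CO2. Viability was read by CellTiter-Glo luminescence. IC50 came from % growth versus DMSO control. Data are mean ± SEM of four replicate experiments.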

Hamster NSF = Hamster NSF (Cricetulus griseus, UniProt P18708); assay: ATPase activity assay, NSF; format: biochemical
Hamster NSF, sequence (P18708 whole entry): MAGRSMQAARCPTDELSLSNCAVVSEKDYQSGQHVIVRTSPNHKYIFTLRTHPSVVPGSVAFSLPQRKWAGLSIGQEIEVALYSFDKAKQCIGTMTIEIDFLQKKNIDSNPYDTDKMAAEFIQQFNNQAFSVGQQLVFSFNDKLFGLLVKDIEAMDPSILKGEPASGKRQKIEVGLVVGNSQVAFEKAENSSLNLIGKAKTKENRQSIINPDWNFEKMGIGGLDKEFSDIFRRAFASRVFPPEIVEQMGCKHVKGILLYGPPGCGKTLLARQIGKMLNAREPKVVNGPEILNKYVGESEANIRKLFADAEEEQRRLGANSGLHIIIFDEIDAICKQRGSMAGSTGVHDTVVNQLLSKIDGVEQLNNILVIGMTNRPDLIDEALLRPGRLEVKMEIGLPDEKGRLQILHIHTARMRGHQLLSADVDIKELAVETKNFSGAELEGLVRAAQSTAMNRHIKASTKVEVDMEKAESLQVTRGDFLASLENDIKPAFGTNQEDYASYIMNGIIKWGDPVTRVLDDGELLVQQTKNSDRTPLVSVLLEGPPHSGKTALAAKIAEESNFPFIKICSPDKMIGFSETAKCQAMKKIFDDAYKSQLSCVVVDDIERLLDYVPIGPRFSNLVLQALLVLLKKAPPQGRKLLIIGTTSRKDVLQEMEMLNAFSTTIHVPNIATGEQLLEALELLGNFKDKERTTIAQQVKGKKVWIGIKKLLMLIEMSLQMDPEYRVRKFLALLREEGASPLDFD

Ub^G76V-GFP [7] = assay: Washout; format: cell-based, human; details: cycloheximide, additional 17 h
C522A mutant = details: cited from earlier work
cancer cell lines = details: cited from earlier work

C522A-p97, sequence (P55072 whole entry C522A): as the sequence (P55072 whole entry) above, with C522A counted along it

For “3,4-methylenedioxy-β-nitrostyrene [Compound 2]”, the “Activity towards the C522A mutant (in words)” value (C522A-p97) is listed as “poor activity”, the IC50 (Ub^G76V-GFP [1]) is listed as 1.6 ± 0.4 µM and the “IC50 Syk (in words)” value (Syk) is listed as “submicromolar”. For the same compound, the IC50 (p97 [2]) was 1.7 ± 0.5 µM and the IC50 (ODD-Luc) was 3.9 ± 1 µM.

In the case of `O=C(/C=C1\Nc2ccccc2C(=O)N2CCC[C@@H]12)/C=C/c1c[nH]c2ccc(I)cc12` [5’-I-Fuligocandin B], the IC50 (p97 [3]) is listed as 7 µM.

With `Cc1ccc(-c2c(C(=O)CF)n(CCCO)c3ncnc(N)c23)cc1` [Compound 5] the “Less active than compound 4” value (p97 [4]; in vitro and cell-based p97 assays, summary of Table 1) was 10 fold.

With `O=C(O)/C=C/c1ccc2c(c1)OCO2` [Compound 7] the “Activity in ATPase and Ub^G76V-GFP turnover assays (in words)” value (p97 [4]; summary of Tables 2 and 3) was “complete loss of activity”.

`CC(C)(C)n1nc(-c2ccccc2)c2c(N)ncnc21` [Compound 17, 4-amino-1-tert-butyl-3-phenyl pyrazolo[3,4-d]pyrimidine] showed an IC50 (T532C-yeast Cdc48) greater than 100 µM.

For `C=CC(=O)Nc1ncnc2c1c(-c1ccccc1)nn2C(C)(C)C` [Compound 18, N-(1-(tert-butyl)-3-phenyl-1H-pyrazolo[3,4-d]pyrimidin-4-yl)acrylamide], the IC50 (Yeast Cdc48) was 300 µM, the “Selectivity on wild-type vs. Cys522-mutated p97” value (p97 [4]) was “up to 100 fold” and the “Inhibition of hydrolysis of LLVY-AMC by 26S proteasome (in words)” value (Human 26S proteasome) was “did not inhibit”. The “Anti-proliferative activity in CB-R HCT116 (in words)” value [5] was “can inhibit growth”, the “Degradation of ERAD substrate TCRα-GFP (in words)” value (TCRα-GFP) was “block degradation” and the “Anti-proliferative activity in NMS-R HCT116 (in words)” value [6] was “can inhibit growth”. For the same compound, the IC50 (Hamster NSF) was 100 µM, the “NSF less sensitive than p97” value (Hamster NSF) was “more than 100 fold” and the “Reversibility: Ub^G76V-GFP degradation after washout (in words)” value (Ub^G76V-GFP [7]) was “irreversibly block degradation”.

Work on `CC(C)(C)n1nc(-c2ccc3ccccc3c2)c2c(N)ncnc21` [Compound 21, 2-Naphthyl pyrazolopyrimidine] yielded an IC50 (T532C-yeast Cdc48) greater than 100 µM.

In the case of `CC(C)C[C@@H](C=O)NC(=O)[C@@H](CC(C)C)NC(=O)[C@H](CC(C)C)NC(=O)OCc1ccccc1` [MG132] (Cbz-Leu-[dL]-Leu-aldehyde), the “Reversibility: Ub^G76V-GFP degradation after washout (in words)” value (Ub^G76V-GFP [7]) is reported as “degraded after washing out”.

In the case of `COc1cccc2c(NCc3ccccc3)nc(-n3c(N)nc4ccccc43)nc12` [ML240], the IC50 (p97 [3]) is listed as roughly 0.1 µM.

For `c1ccc(CNc2nc(N3CCOc4ccccc43)nc3c2CCCC3)cc1` [ML241], the IC50 (p97 [3]) is given as roughly 0.1 µM.

For `CC(C)N1CCN(CCNC2CCN(c3cccc(-c4cc5cc(F)ccc5[nH]4)c3)CC2)CC1` [UPCDC30245], the IC50 (p97 [3]; allosteric p97 inhibitor) is listed as 0.027 µM.

In the case of `CC(=O)OCC1=C(C)C[C@H]([C@@H](C)[C@H]2CC[C@H]3[C@@H]4C[C@H]5O[C@]56[C@@H](O)C=CC(=O)[C@]6(C)[C@H]4CC[C@]23C)OC1=O` [Withaferin A 27-Acetate], the “Inhibition against the C522A mutant (in words)” value (C522A mutant) is given as “didn’t show inhibition”, the IC50 (p97 [3]; wild-type p97) is given as 21 µM and the “Anti-proliferative effects at lower concentration than p97 IC50” value (cancer cell lines) is given as 10 fold.

In the case of `CC1CCCC=CC(=O)c2c(O)cc(O)cc2CC(=O)O1` (stereo not shown) [Δ(10,11)-Dehydrocurvularin], the IC50 (p97 [3]; covalent bond with Cys522) is listed as 15.3 ± 9.9 µM.

For Oxaspirol B, the IC50 (p97 [3]) is given as 31.2 ± 3 µM.
